The source made the active and inactive calls. No cut-off for these calls is given here.
Columns and labels:
HepG2 = test: Antitumor activity against human HepG2 cells assessed as inhibition of cell growth measured after 48 hrs by MTT assay; assay type: functional, cell-based; details: HepG2, 48 h
Outline: (§1)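 MTT assay; cells seeded in 96-well plates, exposed 48 h to freshly prepared compound at five concentrations, four replicate wells each; MTT (5 mg/mL) added for 4 h, formazan dissolved in DMSO, absorbance at 490 nm. IC50 by nonlinear regression; mean of three independent experiments.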

SW1990 = test: Antitumor activity against human SW1990 cells assessed as inhibition of cell growth measured after 48 hrs by MTT assay; assay type: functional, cell-based; details: SW1990, 48 h; outline: as §1
HEK293 = test: Cytotoxicity against human HEK293 cells assessed as reduction in cell viability measured after 48 hrs by MTT assay; assay type: cell-based; details: HEK293, 48 h; outline: as §1
HCT-116 = test: Antitumor activity against human HCT-116 cells assessed as inhibition of cell growth measured after 48 hrs by MTT assay; assay type: functional, cell-based; details: HCT-116, 48 h; outline: as §1
[1] = target: T1, DNA topoisomerase 1 (Homo sapiens) (UniProt P11387); test: Inhibition of human recombinant Topoisomerase 1 using supercoiled pBR322 DNA as substrate at 100 uM incubated for 30 mins by ethidium bromide staining based agarose gel electrophoresis
T1 sequence (whole entry): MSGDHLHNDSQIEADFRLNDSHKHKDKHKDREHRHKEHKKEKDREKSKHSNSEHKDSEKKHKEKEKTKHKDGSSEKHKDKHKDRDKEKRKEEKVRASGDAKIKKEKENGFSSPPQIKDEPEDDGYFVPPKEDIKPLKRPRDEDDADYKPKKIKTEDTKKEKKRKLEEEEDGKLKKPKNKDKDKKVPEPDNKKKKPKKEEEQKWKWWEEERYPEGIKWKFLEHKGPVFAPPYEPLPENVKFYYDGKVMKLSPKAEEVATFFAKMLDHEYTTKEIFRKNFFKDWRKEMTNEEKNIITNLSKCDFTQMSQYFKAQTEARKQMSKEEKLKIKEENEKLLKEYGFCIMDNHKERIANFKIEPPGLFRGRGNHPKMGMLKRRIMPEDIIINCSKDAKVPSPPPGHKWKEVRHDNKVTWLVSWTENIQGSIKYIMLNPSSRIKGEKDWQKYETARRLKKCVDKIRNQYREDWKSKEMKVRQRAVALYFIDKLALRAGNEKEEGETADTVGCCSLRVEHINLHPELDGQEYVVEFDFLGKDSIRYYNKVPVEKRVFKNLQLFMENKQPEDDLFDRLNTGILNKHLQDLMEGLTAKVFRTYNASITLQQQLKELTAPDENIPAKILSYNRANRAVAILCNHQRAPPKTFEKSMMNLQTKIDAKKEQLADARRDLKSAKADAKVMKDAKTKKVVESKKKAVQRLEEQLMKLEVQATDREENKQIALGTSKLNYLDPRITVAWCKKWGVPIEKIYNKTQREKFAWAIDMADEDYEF
Outline: (§2)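 Cell-free relaxation assay: 1 U recombinant human Topo I with 0.5 µg supercoiled pBR322 in Topo I buffer (Tris-HCl pH 8.0, KCl, MgCl2, DTT, 0.1% BSA), 37 °C for 30 min. 10-HCPT and irinotecan as positive controls. Supercoiled, relaxed and nicked forms resolved on 0.8% agarose in TAE, 90 V for 2 h, ethidium bromide stained.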

[2] = target: T1, DNA topoisomerase 1 (Homo sapiens); test: Inhibition of human recombinant Topoisomerase 1 using supercoiled pBR322 DNA as substrate at 50 uM incubated for 30 mins by ethidium bromide staining based agarose gel electrophoresis; outline: as §2

Row | SMILES | IC50 (HepG2) | IC50 (SW1990) | IC50 (HEK293) | IC50 (HCT-116) | inhibition [1] | inhibition [2]
1 | CC[C@@]1(OC(=O)NCCOCCO[C@@H]2O[C@H](COC(C)=O)[C@@H](OC(C)=O)[C@H](OC(N)=O)[C@@H]2OC(C)=O)C(=O)OCc2c1cc1n(c2=O)Cc2cc3ccccc3nc2-1 | 3.7 µM | 7.6 µM | 50.2 µM | 3.6 µM | – | –
2 | CC[C@@]1(OC(=O)NCCOCCOCCO[C@@H]2O[C@H](CO)[C@@H](O)[C@H](O)[C@H]2O)C(=O)OCc2c1cc1n(c2=O)Cc2cc3ccccc3nc2-1 | 1.3 µM | 12.5 µM | 0.7 µM | 4.8 µM | – | –
3 | CC[C@@]1(OC(=O)NCCO[C@@H]2O[C@H](COC(C)=O)[C@@H](OC(C)=O)[C@H](OC(N)=O)[C@@H]2OC(C)=O)C(=O)OCc2c1cc1n(c2=O)Cc2cc3ccccc3nc2-1 | 18.5 µM | 20.6 µM | 3.9 µM | 10.8 µM | – | –
4 | CC[C@@]1(OC(=O)NCCOCCO[C@@H]2O[C@H](COC(C)=O)[C@@H](OC(C)=O)[C@H](OC(C)=O)[C@@H]2O[C@H]2O[C@H](COC(C)=O)[C@@H](OC(C)=O)[C@H](OC(N)=O)[C@H]2OC(C)=O)C(=O)OCc2c1cc1n(c2=O)Cc2cc3ccccc3nc2-1 | 1.6 µM | 11.3 µM | 1.5 µM | 1.3 µM | Active | Active
5 | CC[C@@]1(OC(=O)NCCOCCOCCOC2O[C@H](COC(C)=O)[C@@H](OC(C)=O)[C@H](OC(N)=O)[C@@H]2OC(C)=O)C(=O)OCc2c1cc1n(c2=O)Cc2cc3ccccc3nc2-1 (single isomer, unassigned) | 1.8 µM | 31.4 µM | 3.4 µM | 4.6 µM | – | –
6 | CC[C@@]1(OC(=O)NCCO[C@@H]2O[C@H](CO)[C@@H](O)[C@H](O)[C@H]2O)C(=O)OCc2c1cc1n(c2=O)Cc2cc3ccccc3nc2-1 | 3.8 µM | 10.3 µM | 3.5 µM | 4.3 µM | – | –
7 | CC[C@@]1(OC(=O)NCCOCCOCCO[C@@H]2O[C@H](CO)[C@@H](O)[C@H](OC(N)=O)[C@@H]2O)C(=O)OCc2c1cc1n(c2=O)Cc2cc3ccccc3nc2-1 | 0.8 µM | 18.2 µM | 0.4 µM | 0.9 µM | – | –
8 | CC[C@@]1(OC(=O)NCCO[C@@H]2O[C@H](COC(C)=O)[C@@H](OC(C)=O)[C@H](OC(C)=O)[C@@H]2O[C@H]2O[C@H](COC(C)=O)[C@@H](OC(C)=O)[C@H](OC(N)=O)[C@H]2OC(C)=O)C(=O)OCc2c1cc1n(c2=O)Cc2cc3ccccc3nc2-1 | 4.2 µM | 25.1 µM | 1.6 µM | 6.7 µM | Active | –
9 | CC[C@@]1(OC(=O)NCCOCCOCCO[C@@H]2O[C@H](CO)[C@@H](O)[C@H](O)[C@@H]2O)C(=O)OCc2c1cc1n(c2=O)Cc2cc3ccccc3nc2-1 | 0.8 µM | 16.3 µM | 0.6 µM | 0.5 µM | – | –
10 | CC[C@@]1(OC(=O)NCCOCCO[C@@H]2O[C@H](CO)[C@@H](O)[C@H](O)[C@@H]2O)C(=O)OCc2c1cc1n(c2=O)Cc2cc3ccccc3nc2-1 | 0.3 µM | 3.2 µM | 22.4 µM | 5.6 µM | – | –
11 | CC[C@@]1(OC(=O)NCCO[C@@H]2O[C@H](COC(C)=O)[C@@H](OC(C)=O)[C@H](OC(C)=O)[C@@H]2OC(C)=O)C(=O)OCc2c1cc1n(c2=O)Cc2cc3ccccc3nc2-1 | 4.3 µM | 9.7 µM | 2.3 µM | 7.5 µM | – | –
12 | CC[C@@]1(OC(=O)NCCOCCOCCO[C@@H]2O[C@H](CO)[C@H](O)[C@H](O)[C@H]2O)C(=O)OCc2c1cc1n(c2=O)Cc2cc3ccccc3nc2-1 | 1.2 µM | 19.9 µM | 0.7 µM | 8.2 µM | Active | –
13 | CC[C@@]1(OC(=O)NCCOCCOCCO[C@@H]2O[C@H](COC(C)=O)[C@H](OC(C)=O)[C@H](OC(C)=O)[C@H]2OC(C)=O)C(=O)OCc2c1cc1n(c2=O)Cc2cc3ccccc3nc2-1 | 0.7 µM | 8.3 µM | 0.8 µM | 0.9 µM | Active | –
14 | CC[C@@]1(OC(=O)NCCO[C@@H]2O[C@H](CO)[C@@H](O)[C@H](OC(N)=O)[C@@H]2O)C(=O)OCc2c1cc1n(c2=O)Cc2cc3ccccc3nc2-1 | 11.6 µM | 32.8 µM | 3.2 µM | 2.3 µM | – | –
15 | CC[C@@]1(OC(=O)NCCO[C@@H]2O[C@H](CO)[C@@H](O)[C@H](O)[C@@H]2O)C(=O)OCc2c1cc1n(c2=O)Cc2cc3ccccc3nc2-1 | 10.3 µM | 20.4 µM | 5.8 µM | 8.2 µM | – | –
16 | CC[C@@]1(OC(=O)NCCO[C@@H]2O[C@H](COC(C)=O)[C@H](OC(C)=O)[C@H](OC(C)=O)[C@H]2OC(C)=O)C(=O)OCc2c1cc1n(c2=O)Cc2cc3ccccc3nc2-1 | 60.2 µM | 37.5 µM | 8.6 µM | 29.5 µM | – | –
17 | CC[C@@]1(OC(=O)NCCO[C@@H]2O[C@H](COC(C)=O)[C@@H](OC(C)=O)[C@H](OC(C)=O)[C@H]2OC(C)=O)C(=O)OCc2c1cc1n(c2=O)Cc2cc3ccccc3nc2-1 | 29.9 µM | 24.8 µM | 29.5 µM | 15 µM | – | –
18 | CC[C@@]1(OC(=O)NCCOCCOC2O[C@H](COC(C)=O)[C@@H](OC(C)=O)[C@H](OC(C)=O)[C@H]2OC(C)=O)C(=O)OCc2c1cc1n(c2=O)Cc2cc3ccccc3nc2-1 (single isomer, unassigned) | 2.1 µM | 10.3 µM | 12.3 µM | 4.2 µM | – | –
19 | CC[C@@]1(OC(=O)NCCOCCOCCO[C@@H]2O[C@H](COC(C)=O)[C@@H](OC(C)=O)[C@H](OC(C)=O)[C@H]2OC(C)=O)C(=O)OCc2c1cc1n(c2=O)Cc2cc3ccccc3nc2-1 | 0.7 µM | 4.5 µM | 0.6 µM | 0.8 µM | – | –
20 | CC[C@@]1(OC(=O)NCCOCCO[C@@H]2O[C@H](CO)[C@@H](O)[C@H](O)[C@H]2O)C(=O)OCc2c1cc1n(c2=O)Cc2cc3ccccc3nc2-1 | 1.2 µM | 9.6 µM | 24.6 µM | 0.5 µM | – | –
21 | CC[C@@]1(OC(=O)NCCOCCOCCO[C@@H]2O[C@H](COC(C)=O)[C@@H](OC(C)=O)[C@H](OC(C)=O)[C@@H]2OC(C)=O)C(=O)OCc2c1cc1n(c2=O)Cc2cc3ccccc3nc2-1 | 1.6 µM | 28.9 µM | 3.4 µM | 0.6 µM | – | –
22 | CC[C@@]1(O)C(=O)OCc2c1cc1n(c2=O)Cc2cc3cc(O)ccc3nc2-1 | – | – | – | – | Active | –
23 | CC[C@@]1(OC(=O)NCCOCCOC2O[C@H](COC(C)=O)[C@@H](OC(C)=O)[C@H](OC(C)=O)[C@@H]2OC(C)=O)C(=O)OCc2c1cc1n(c2=O)Cc2cc3ccccc3nc2-1 (single isomer, unassigned) | 4.8 µM | 10.3 µM | 20.6 µM | 4.4 µM | – | –
24 | CC[C@@]1(OC(=O)NCCOCCO[C@@H]2O[C@H](CO)[C@H](O)[C@H](O)[C@H]2O)C(=O)OCc2c1cc1n(c2=O)Cc2cc3ccccc3nc2-1 | 2.8 µM | 10.6 µM | 43.5 µM | 2.6 µM | – | –
25 | CC[C@@]1(OC(=O)NCCO[C@@H]2O[C@H](CO)[C@H](O)[C@H](O)[C@H]2O)C(=O)OCc2c1cc1n(c2=O)Cc2cc3ccccc3nc2-1 | 4.9 µM | 9.3 µM | 2.2 µM | 4.1 µM | – | –

From ChEMBL document CHEMBL4706509, “Oligosaccharide-camptothecin conjugates as potential antineoplastic drugs: Design, synthesis and biological evaluation” (Eur J Med Chem, 2020)
